Measurements from ChEMBL document CHEMBL3286139, “Synthesis of α, β-unsaturated carbonyl based compounds as acetylcholinesterase and butyrylcholinesterase inhibitors: characterization, molecular modeling, QSAR studies and effect against amyloid β-induced cytotoxicity” (Eur J Med Chem, 2014).
Activity calls are given as the source filed them. The rule behind the calls is not given here.

Experiments:
[1] = test system: Radical scavenging activity; assay: Antioxidant activity assessed as DPPH free radical scavenging activity; format: functional
[2] = Cytotoxicity against rat PC12 cells at 0.01 to 100 uM after 24 hrs by MTT assay; format: cell-based; settings: pc-12, 24 h
How it was run: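 PC12 cells kept in RPMI-1640 with 10% heat-inactivated FBS and 1% penicillin-streptomycin at 37°C, 5% CO2. Seeded 1×10^4 cells/well, exposed to compound (0.01-100 μM) for 24 h. MTT (2.0 mg/ml) added for 4 h at 37°C, formazan dissolved in DMSO, read at 570/630 nm. Viability given as percent of control cultures.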

PC-12 = assay: Neuroprotective activity against amyloid beta (1 to 42)-induced cytotoxicity in rat PC12 cells at 0.01 to 100 uM pretreated for 24 hrs followed by addition of 25 uM amyloid beta (1 to 42) by MTT assay; format: functional, cell-based
How it was run: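 PC12 cells (RPMI-1640, 10% heat-inactivated FBS, 37°C, 5% CO2) pre-incubated with compound (0.01-100 μM) in serum-free medium for 24 h, then given 25 µM Aβ1-42. Untreated control lacked Aβ. Selegiline served as positive control. MTT 2.0 mg/ml for 4 h at 37°C, DMSO solubilization, 570/630 nm read. Mean percent viable cells versus untreated, mean ± SE, n=5.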

[3] = Neuroprotective activity against amyloid beta (1 to 42)-induced cytotoxicity in rat PC12 cells at 100 uM pretreated for 24 hrs followed by addition of 25 uM amyloid beta (1 to 42) by MTT assay; format: functional, PC-12
How it was run: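 PC12 cells in RPMI-1640/10% heat-inactivated FBS, 37°C, 5% CO2, seeded 1×10^4 cells/well. Compound pre-incubation 24 h in serum-free medium, then 25 µM Aβ1-42 added; selegiline as positive control. MTT 2.0 mg/ml, 4 h at 37°C, formazan dissolved in DMSO, read 570/630 nm. Viability as % of untreated cells, mean ± SE, n=5.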

Row | SMILES | IC50 [1] | Activity [2] | Activity (PC-12) | Activity [3]
1 | CN1C/C(=C/c2ccc(N3CCCC3)cc2)C(=O)/C(=C/c2ccc(N3CCCC3)cc2)C1 | 43.3 µM | Non-toxic | inactive | –
2 | CCOC(OCC)c1ccc(/C=C2\CCc3ccccc3C2=O)cc1 | 39.5 µM | Non-toxic | inactive | –
3 | CN(C)c1ccc(/C=C2/COC/C(=C\c3ccc(N(C)C)cc3[N+](=O)[O-])C2=O)c([N+](=O)[O-])c1 | 29.2 µM | Non-toxic | Active | –
4 | O=C1/C(=C/c2ccc(N3CCCC3)cc2)CCc2ccccc21 | 29.2 µM | Non-toxic | inactive | –
5 | CN(C)c1ccc(/C=C2/CNC/C(=C\c3ccc(N(C)C)cc3[N+](=O)[O-])C2=O)c([N+](=O)[O-])c1 | 25.7 µM | Non-toxic | Active | <=87%
6 | O=C1/C(=C\c2ccc(N3CCCC3)cc2)CNC/C1=C\c1ccc(N2CCCC2)cc1 | 26.9 µM | Non-toxic | inactive | –
7 | CCOC(OCC)c1ccc(/C=C/C(=O)C2CCc3ccccc3C2=O)cc1 (configuration not stated) | > 50 µM | Non-toxic | inactive | –
8 | CN(C)c1ccc(/C=C2\CC/C(=C\c3ccc(N(C)C)cc3[N+](=O)[O-])C2=O)c([N+](=O)[O-])c1 | 47.8 µM | Non-toxic | Active | –
9 | CCOC(OCC)c1ccc(/C=C2\CN(C)C/C(=C\c3ccc(C(OCC)OCC)cc3)C2=O)cc1 | 20.4 µM | Non-toxic | Active | <=87%
10 | C#CCN(C)[C@H](C)Cc1ccccc1 | – | – | Active | –
11 | O=C(/C=C/c1ccc(N2CCCC2)cc1)C1CCc2ccccc2C1=O (configuration not stated) | 27.9 µM | Non-toxic | inactive | –
12 | CN(C)c1ccc(/C=C2/CN(Cc3ccccc3)C/C(=C\c3ccc(N(C)C)cc3[N+](=O)[O-])C2=O)c([N+](=O)[O-])c1 | > 50 µM | Non-toxic | Active | –
13 | CCOC(OCC)c1ccc(/C=C2\CNC/C(=C\c3ccc(C(OCC)OCC)cc3)C2=O)cc1 | 19.3 µM | Non-toxic | Active | <=87%
14 | CN(C)c1ccc(/C=C/C(=O)/C=C/c2ccc(N(C)C)cc2[N+](=O)[O-])c([N+](=O)[O-])c1 | > 50 µM | Non-toxic | Active | –
15 | O=C1/C(=C\c2ccc(N3CCCC3)cc2)CCC/C1=C\c1ccc(N2CCCC2)cc1 | 31.3 µM | Non-toxic | inactive | –
16 | CCOC(OCC)c1ccc(/C=C/C(=O)/C=C/c2ccc(C(OCC)OCC)cc2)cc1 | > 50 µM | Non-toxic | inactive | –

Row | SMILES | IC50 [1] | Activity [2] | Activity (PC-12) | Activity [3]
17 | O=C1/C(=C/c2ccc(N3CCCC3)cc2)CC/C1=C\c1ccc(N2CCCC2)cc1 | > 50 µM | Non-toxic | inactive | –
18 | O=C1/C(=C/c2ccc(N3CCCC3)cc2)Cc2ccccc21 | > 50 µM | Non-toxic | inactive | –
19 | CN1C/C(=C/c2ccc(N(C)C)cc2[N+](=O)[O-])C(=O)/C(=C/c2ccc(N(C)C)cc2[N+](=O)[O-])C1 | 18.4 µM | Non-toxic | Active | <=87%
20 | CCOC(OCC)c1ccc(/C=C2\CCC/C(=C\c3ccc(C(OCC)OCC)cc3)C2=O)cc1 | 20.1 µM | Non-toxic | Active | <=87%
21 | CCOC(OCC)c1ccc(/C=C2\CC/C(=C\c3ccc(C(OCC)OCC)cc3)C2=O)cc1 | – | Non-toxic | inactive | –
22 | CCOC(OCC)c1ccc(/C=C2\COC/C(=C\c3ccc(C(OCC)OCC)cc3)C2=O)cc1 | 29.3 µM | Non-toxic | inactive | –
23 | O=C(/C=C/c1ccc(N2CCCC2)cc1)/C=C/c1ccc(N2CCCC2)cc1 | > 50 µM | Non-toxic | inactive | –
24 | CN(C)c1ccc(/C=C2\Cc3ccccc3C2=O)c([N+](=O)[O-])c1 | > 50 µM | Non-toxic | Active | –
25 | CCOC(OCC)c1ccc(/C=C2\Cc3ccccc3C2=O)cc1 | 37.2 µM | Non-toxic | inactive | –
26 | CN(C)c1ccc(/C=C/C(=O)C2CCc3ccccc3C2=O)c([N+](=O)[O-])c1 (configuration not stated) | 49.1 µM | Non-toxic | Active | –
27 | O=C1/C(=C\c2ccc(N3CCCC3)cc2)CN(Cc2ccccc2)C/C1=C\c1ccc(N2CCCC2)cc1 | > 50 µM | Non-toxic | inactive | –
28 | O=C1O[C@H]([C@@H](O)CO)C(O)=C1O [ASCORBIC ACID] | 19.4 µM | – | – | –
29 | O=C1/C(=C\c2ccc(N3CCCC3)cc2)COC/C1=C\c1ccc(N2CCCC2)cc1 | > 50 µM | Non-toxic | inactive | –
30 | CN(C)c1ccc(/C=C2/CCC/C(=C\c3ccc(N(C)C)cc3[N+](=O)[O-])C2=O)c([N+](=O)[O-])c1 | 32.5 µM | Non-toxic | Active | –
31 | CCOC(OCC)c1ccc(/C=C2\CN(Cc3ccccc3)C/C(=C\c3ccc(C(OCC)OCC)cc3)C2=O)cc1 | 28.2 µM | Non-toxic | inactive | –
32 | CN(C)c1ccc(/C=C2\CCc3ccccc3C2=O)c([N+](=O)[O-])c1 | 23 µM | Non-toxic | Active | <=87%
